In the library only some 0.75% were active in any assay of this set; here they are far more common.
EBNA-1 inh – blocks EBNA-1 binding to DNA; EBNA-1 DNA binding, fluorescence polarization; inhibition, % at 14.8 µM; 300,000 compounds, 0.34% hits; in the data active = inhibition above about 28%
ASAP1 GAP inh – inhibitors of human ASAP1 ArfGAP activity; Q9ULH1; ASAP1-stimulated ARF1 GTP hydrolysis, GDP FP detection; inhibition, % at 16.5 µM; 360,000 compounds, 0.19% hits; in the data active = inhibition above about 25%
ZTA counter – ZTA (EBV) inhibition in EBNA-1 counter-screen; AID 2234; inhibition, % at 11 µM; 320,000 compounds, 0.15% hits; P03206; ZTA-DNA binding, fluorescence polarization; in the data active = inhibition above about 33%
ARFGAP1 inh – rat ARFGAP1 inhibition. Q62848. 360,000 compounds, 0.26% hits. Arfgap1-stimulated ARF1 GTP hydrolysis, GDP FP detection. inhibition, % at 16.5 µM;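 active = inhibition above a per-plate limit, mean inhibition of low control wells plus 3 SD, cut at about 25% in these data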
Target sequence (Q62848 1-136 limits assumed): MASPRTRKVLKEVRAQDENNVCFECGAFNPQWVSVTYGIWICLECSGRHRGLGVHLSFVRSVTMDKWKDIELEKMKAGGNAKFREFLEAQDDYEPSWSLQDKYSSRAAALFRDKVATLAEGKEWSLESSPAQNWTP
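Material: rat Arfgap1 catalytic domain, aa 1-136; also added: human ARF1(Δ1-17)-GTP substrate; compound dosing: one concentration, 16.5 µM, DMSO 1.26%; incubation: GTP hydrolysis reaction 2 h at 25 °C; measured by: Tracer-displacement fluorescence polarization with EDTA stop, 620/688 nm; evaluation: % inhibition from polarization; repeats: one replicate per compound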
ASAP1 GAP conf – ASAP1 inhibition confirmed; AID 624431; shares compounds with ASAP1 GAP inh; 620 compounds, 37% hits; ASAP1-stimulated Arf1 GTPase, GDP fluorescence polarization; inhibition, % at 16.5 µM;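 active = mean inhibition over triplicates exceeds the hit threshold derived for the earlier primary screening run, cut at about 25% in these data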
ARFGAP1 inh conf – rat ARFGAP1 inhibition, confirmed; 890 compounds, 30% hits; ARFGAP1-stimulated ARF1 GTP hydrolysis, GDP tracer FP; shares compounds with ARFGAP1 inh; inhibition, % at 16.5 µM;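 active = average inhibition over triplicates above the hit cutoff set in the earlier primary screen, cut at about 25% in these data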
Target sequence (Q62848 whole entry, looked up): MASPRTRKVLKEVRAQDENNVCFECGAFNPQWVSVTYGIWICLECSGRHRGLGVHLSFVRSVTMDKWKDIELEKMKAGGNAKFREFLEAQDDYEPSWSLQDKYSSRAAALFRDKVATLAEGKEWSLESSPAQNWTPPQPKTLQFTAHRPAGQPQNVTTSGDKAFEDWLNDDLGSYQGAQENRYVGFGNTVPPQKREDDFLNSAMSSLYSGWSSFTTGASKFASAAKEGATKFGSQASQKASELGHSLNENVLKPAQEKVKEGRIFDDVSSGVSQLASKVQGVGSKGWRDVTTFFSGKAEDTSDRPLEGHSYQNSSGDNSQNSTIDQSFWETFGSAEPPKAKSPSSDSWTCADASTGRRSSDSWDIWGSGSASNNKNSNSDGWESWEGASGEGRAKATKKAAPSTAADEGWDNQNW
A number is an active result; i = inactive; nt = no result given; + = active, no number.

SMILES	EBNA-1 inh	ASAP1 GAP inh	ZTA counter	ARFGAP1 inh	ASAP1 GAP conf	ARFGAP1 inh conf
Cc1ccccc1C(=O)N[C@H](C(=O)N1CCC[C@H]1C(=O)NCCc1ccccc1Cl)c1ccccc1	nt	i	nt	i	nt	nt
O=c1[nH]c(Nc2ccccc2Cl)cc2ccccc12	i	48	i	29	i	i
CCOC(=O)C1(CC2CC2)CCN(C(=O)c2cc(C3CC3)nc3ccccc23)CC1	i	i	i	i	nt	nt
N#Cc1ccsc1NC(=O)COC(=O)c1ccc2ccccc2c1	i	i	i	27	nt	i
COc1cc(NC(=O)Cc2ccccc2)ccc1NC(=O)Cc1ccccc1	i	30	i	i	i	nt
COc1ccc(/C=N\NC(=O)c2ccc([N+](=O)[O-])c(C)c2)cc1COc1ccccc1C(N)=O	i	47.4	i	78.5	87.8	122.9
COC(=O)Cc1cc(=O)[nH]c(/N=C(\N)Nc2ccc(C)cc2C)n1	i	i	i	i	nt	nt
Cc1nn(-c2ccccc2)c(N2CCCC2)c1/C=N/NC(=S)Nc1ccccc1C(F)(F)F	i	i	i	i	nt	nt
CC(=O)c1cccc(NC(=O)c2cccc3c(-c4cccnc4)coc23)c1	nt	34.6	nt	25.5	26.3	29.2
CCOc1ccc(NC(=O)c2ccc(OC)cc2)cc1	i	i	i	i	nt	nt
O=c1[nH]c(/C=C/c2ccccc2Cl)c([N+](=O)[O-])c(=O)[nH]1	nt	i	nt	i	nt	nt
Cc1c(C(=O)NNC(=O)c2ccccc2O)oc2ccc(Br)cc12	i	i	i	i	nt	nt
Cc1ccccc1C(=O)N1CCN(C(=O)C(=O)c2cccc(C(F)(F)F)c2)CC1	nt	i	nt	i	nt	nt
CC(C)CN(C(=O)CSc1ccc2c(c1)OCCO2)c1c(N)n(CC(C)C)c(=O)[nH]c1=O	nt	i	i	i	nt	nt
COc1cc2c(cc1OC)C(C)N(C(=O)c1cc3c(s1)-c1c(C)cccc1OC3)CC2 (configuration not stated)	i	i	i	i	nt	nt
O=C(Nc1ccc(N2CCCC2)cc1)c1cc2ccccc2o1	i	43	i	77	146	i
COc1ccc(C2SCC(C(=O)O)N2C(C)=O)cc1 (configuration not stated)	i	i	i	i	nt	nt
COC(=O)Cc1nnn2c1[C@H](C)[C@@H](OC)c1ccccc1-2	nt	i	nt	i	nt	nt
Cc1ccc(Nc2nc(NCCO)c3ccccc3n2)cc1C	i	28	i	i	i	nt
COCCN=C1Sc2ccccc2[C@@H]2C[C@H]3[C@H](CON3C)CN12	nt	i	nt	i	nt	nt
COc1cc(NC(=O)c2ccccc2)ccc1NC(=O)Cc1ccccc1	i	i	i	i	nt	nt
COc1ccc(/C=N/NC(=O)c2cc3c(ccc4ccccc43)o2)cc1OC	nt	102	nt	76	115	82
CCOc1ccc(C(=O)Nc2cc(-c3nc4ccccc4[nH]3)ccc2Cl)cc1[N+](=O)[O-]	i	69	i	109	123	151
O=C(N/N=C/c1ccc(Cl)c([N+](=O)[O-])c1)c1ccc2c(c1)OCCO2	nt	82.5	nt	65.5	103.7	99.2
Cc1ccc2nc(SCC(=O)N3CCC(C)CC3)nc(=O)n2c1	i	37	i	62	43	69
SMILES	EBNA-1 inh	ASAP1 GAP inh	ZTA counter	ARFGAP1 inh	ASAP1 GAP conf	ARFGAP1 inh conf
O=C(NCc1ccccc1)C(c1ccco1)N1CCN(CCN2CCOCC2)CC1 (configuration not stated)	nt	i	nt	i	nt	nt
CCCCNc1cccc2c1S(=O)(=O)N[C@@H](CC(C)C)CO2	nt	i	nt	i	nt	nt
COc1ccc(-c2[nH]ncc2/C=N\NC(=O)c2ccc(Br)o2)cc1OC	i	25	i	i	i	nt
CC(NC(=O)c1ccc(CS(=O)(=O)c2ccc(Cl)cc2)o1)c1ccc2c(c1)OCCO2 (configuration not stated)	i	27	i	i	i	nt
COc1cccc(CNC(=O)[C@H]2CCCN2C(=O)C2CCCN2C(=O)c2ccc(OC)c(F)c2)c1 (some centres not stated)	nt	i	nt	i	nt	nt
COC(=O)c1ccc(COc2ccc(/C=C(\C#N)c3nc4ccccc4[nH]3)cc2OC)o1	i	35	i	61	78	108
CCN1CCN(Cc2ccc(NC(=O)c3ccc(C)c(NC(=O)c4c[nH]c5cc(C(F)(F)F)ccc5c4=O)c3)cc2C(F)(F)F)CC1	i	43.2	i	44.8	53.1	69.9
CC(=O)Nc1ccc(NC(=S)NC(=O)c2oc3ccccc3c2C)cc1	i	i	i	i	nt	nt
Cc1ccc(-c2nn(-c3ccccc3)cc2/C=C/C(=O)Nc2nccs2)cc1	i	34	i	52	i	68
C=CCN=C1NC(c2cccc(F)c2)C(C(=O)OC)=C(C)N1C (configuration not stated)	nt	i	nt	i	nt	nt
COCCN(CCOC)C(=O)[C@@H](Cc1ccccc1)NC(=O)[C@H]1O[C@@H](n2ccc(N)nc2=O)[C@H](O)[C@@H]1O	nt	i	nt	i	nt	nt
CC(C)CC(=O)NC(=S)Nc1ccc(NC(=O)c2cccs2)cc1	i	25	i	i	i	nt
O=C1C=C(N2CCOCC2)c2cccc3cccc1c23	nt	i	nt	i	nt	nt
COC(=O)c1cc2c(c3c4cc(OC)ccc4n(S(=O)(=O)c4ccc(OC)cc4)c13)C(=O)N(Cc1ccccc1)C2	nt	i	nt	i	nt	nt
CCN1CCN(Cc2ccc(NC(=O)c3cc(NC(=O)c4cncc(-c5cccs5)c4)cc(OC)c3)cc2C(F)(F)F)CC1	i	37.4	i	52.0	81.6	91.6
COc1ccc(-n2c(N)c(C(=O)NCC3CCCO3)c3nc4ccccc4nc32)c(OC)c1 (configuration not stated)	i	31.3	i	27.8	i	i
CCCCCCCCCCCC(=O)c1c(O)cccc1O	i	28	i	i	i	nt
CNC(=O)[C@@H]1C[C@H]1[C@@H](NC(=O)OCc1ccccc1)c1ccccc1	i	i	i	25	nt	i
O=C(Nc1ccc(-c2cc3ccccc3oc2=O)c(Cl)c1)c1cccnc1	i	46	i	62	59	82
COc1cccc(OC)c1-c1nn2c(-c3cc(-c4ccccc4)n[nH]3)nnc2s1	59.5	129.4	165.3	130.1	167.4	182.5
Nc1ccc2nc(-c3ccc(-c4nc5ccc(N)cc5[nH]4)cc3)[nH]c2c1	i	i	i	i	nt	nt
C=CCn1c(N)c(C(=O)NCC2CCCO2)c2nc3ccccc3nc21 (configuration not stated)	i	i	i	i	nt	nt
COc1cccc(/C=C2/Sc3ccc(C(=O)NCCN4CCCCCC4)cc3NC2=O)c1	i	31.1	i	29.0	35.8	37.2
Cc1cc(C)nc(NC(=O)c2csnn2)c1	i	i	i	i	nt	nt
COc1cccc(/C=N/NC(=O)N/N=C/c2cccc(OC)c2O)c1O	i	31	i	64	81	95
CCOC(=O)C1CCCN(C(=O)c2cccc(S(=O)(=O)N(Cc3ccccc3)c3ccccc3OC)c2)C1 (configuration not stated)	i	29	i	i	i	nt
COc1ccccc1C=NNC(=O)NN=Cc1ccccc1OC	nt	30	nt	57	53	67

Screening results deposited in PubChem BioAssay by The Scripps Research Institute Molecular Screening Center.
